Experimental data as given in ChEMBL document CHEMBL1123839, “5-Acyl-3-substituted-benzofuran-2(3H)-ones as potential antiinflammatory agents” (1987).

How the values were obtained:
Type in all cases: functional
Cavia porcellus [1] = organism: Cavia porcellus; assay: Tested for effect on the production of Lipoxygenase (LO) metabolite, 5-HETE in guinea pig peritoneal polymorphonuclear neutrophils at 30 uM concentration
How it was run: (§1)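 Guinea pig peritoneal PMNs were incubated with [14C]arachidonic acid and stimulated with calcium ionophore A23187. Compounds were tested at 30 μM in 0.1 N NaOH–Krebs Ringer bicarbonate buffer. Radiolabeled cyclooxygenase and lipoxygenase products were identified by HPLC and GC-MS, separated by TLC and quantified by automatic scanning.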

Cavia porcellus [2] = organism: Cavia porcellus; assay: Tested for effect on the production of Lipoxygenase (LO) metabolite, 5,12-diHETE in guinea pig peritoneal polymorphonuclear neutrophils at 30 uM concentration; how it was run: as §1
Rattus norvegicus [3] = assay: Antiinflammatory activity was assessed by the ability to improve the adjuvant induced arthritis in left secondary lesion in rats at oral doses, 33 mg/kg (volume change in the injected paw measured from day 9 to day 18)
Rattus norvegicus [4] = assay: Antiinflammatory activity was assessed by the ability to improve the adjuvant induced arthritis in right primary lesion in rats at oral doses, 33 mg/kg (volume change in the injected paw measured from day 0 to day 8)
How it was run: (§2)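 Female Sprague–Dawley rats (150–170 g), six per group. Arthritis induced by subcutaneous plantar injection of 0.125 mg killed tubercle bacillus in liquid paraffin into the right hind paw. Dosing was 33 mg/kg orally, daily for 14 days, starting the day before adjuvant. Paw volumes were measured by mercury plethysmography every 2–3 days over 18 days. Primary lesion: right paw, days 0–8. Secondary lesions: right and left (uninjected) paws, days 9–18. Areas under the time-course curves were compared with controls by ANOVA.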

Rattus norvegicus [5] = organism: Rattus norvegicus; assay: Antiinflammatory activity was assessed improvement of adjuvant induced arthritis in rats, determined by joint mobility of the paw; design: concentration or dose not given beside the values
How it was run: (§3)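 Adjuvant arthritis was induced in female Sprague–Dawley rats (150–170 g, groups of six) by right-hind-paw plantar injection of killed tubercle bacillus in paraffin. Treatment was 33 mg/kg orally, daily for 14 days, starting the day before adjuvant. Joint involvement was scored as the angle through which the hind paws moved easily, given as percent change versus nontreated controls.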

Cavia porcellus [6] = organism: Cavia porcellus; assay: Tested for effect on the production of cyclooxygenase (COX) metabolite, PGE-2 (prostaglandin E2) of arachidonic acid in guinea pig peritoneal polymorphonuclear neutrophils at 30 uM concentration; how it was run: as §1
Rattus norvegicus [7] = assay: Ability to improve the adjuvant induced arthritis in right secondary lesion in rats at oral doses, 33 mg/kg; how it was run: as §2
Cavia porcellus [8] = organism: Cavia porcellus; assay: Tested for effect on the production of cyclooxygenase (COX) metabolite, PGF2-alpha (prostaglandin F2-alpha) of arachidonic acid in guinea pig peritoneal polymorphonuclear neutrophils at 30 uM concentration; how it was run: as §1
Cavia porcellus [9] = organism: Cavia porcellus; assay: Tested for effect on the production of cyclooxygenase (COX) metabolite, TXB2 of arachidonic acid in guinea pig peritoneal polymorphonuclear neutrophils at 30 uM concentration; how it was run: as §1
Rattus norvegicus [10] = assay: Antiinflammatory activity was assessed by the ability to improve the adjuvant induced arthritis in left secondary lesion in rats at oral doses, 33 mg/kg (volume change in the uninjected paw measured from day 9 to day 18); how it was run: as §2
Rattus norvegicus [11] = assay: Antiinflammatory activity was assessed by the ability to improve the adjuvant induced arthritis rats was determined by joint mobility of the paw at oral doses, 33 mg/kg; how it was run: as §3
Cavia porcellus [12] = organism: Cavia porcellus; assay: Tested for effect on the production of Lipoxygenase (LO) metabolite, 5,12-diHETE in guinea pig peritoneal polymorphonuclear neutrophils at 30 uM concentration; ND = no data; how it was run: as §1
Cavia porcellus [13] = organism: Cavia porcellus; assay: Tested for effect on the production of Lipoxygenase (LOX) metabolite, 5-HETE in guinea pig peritoneal polymorphonuclear neutrophils at 30 uM concentration; how it was run: as §1
Rattus norvegicus [14] = organism: Rattus norvegicus; assay: Antiinflammatory activity was assessed by the ability to improve the adjuvant induced arthritis in left secondary lesion in rats (volume change in the […] to day 18)
Rattus norvegicus [15] = organism: Rattus norvegicus; assay: Antiinflammatory activity was assessed by the ability to improve the adjuvant induced arthritis in right primary lesion in rats(volume change in the injected paw measured from day 0 to day 8); how it was run: as §2
Rattus norvegicus [16] = organism: Rattus norvegicus; assay: Antiinflammatory activity was assessed by the ability to improve the adjuvant induced arthritis in right secondary lesion in rats (volume change in the injected paw measured from day 9 to day 18); how it was run: as §2

SMILES | Reduction (Cavia porcellus [1]) [%] | Reduction (Cavia porcellus [2]) [%] | Reduction (Rattus norvegicus [3]) [%] | Reduction (Rattus norvegicus [4]) [%] | Reduction (Rattus norvegicus [5]) [%] | Reduction (Cavia porcellus [6]) [%] | Reduction (Rattus norvegicus [7]) [%] | Reduction (Cavia porcellus [8]) [%] | Reduction (Cavia porcellus [9]) [%] | Reduction (Rattus norvegicus [10]) [%] | Reduction (Rattus norvegicus [11]) [%] | Reduction (Cavia porcellus [12]) [%] | Reduction (Cavia porcellus [13]) [%] | Reduction (Rattus norvegicus [14]) [%] | Reduction (Rattus norvegicus [15]) [%] | Reduction (Rattus norvegicus [16]) [%]
CC(C(=O)O)c1cc(C(=O)c2ccccc2)ccc1O (centres undefined) | -27 | -55 | 61 | 30 | 38 | 77 | 37 | 52 | 75 |  |  |  |  |  |  | 
O=C(O)Cc1cc(C(=O)c2cccs2)ccc1O | -72 | -62 |  | 11 | 1 | 74 | 20 | 74 | 89 | 10 |  |  |  |  |  | 
O=C1Oc2ccc(C(=O)c3cccs3)cc2/C1=C/c1ccccc1 | -18 | -10 | 76 | 21 |  | 81 | 48 | 60 | 92 |  | 46 |  |  |  |  | 
C=CCOc1ccc(C(=O)c2cccs2)cc1C(C)C(=O)O (centres undefined) | -25 |  | 3 | 18 | -14 | 6 | -8 | 11 | 62 |  |  | -21 |  |  |  | 
CC1C(=O)Oc2ccc(C(=O)c3cccs3)cc21 (centres undefined) | 37 | 39 | 48 | 31 | 31 | 61 | 40 | 15 | 67 |  |  |  |  |  |  | 
NC1=NN(c2cccc(C(F)(F)F)c2)CC1 [BW-755C] |  | 40 |  |  |  | 79 |  | 82 | 90 |  |  |  | 45 |  |  | 
COc1ccc2c(c1)c(CC(=O)O)c(C)n2C(=O)c1ccc(Cl)cc1 [INDOMETHACIN] | -12 | -81 |  |  | 91 | 84 |  | 70 | 91 |  |  |  |  | 77 | 37 | 56
